According to publication PMC11797553 (Science Advances, 2025):
Ends that are not written are not given here.

How the values were obtained:
[1] = test system: mammalian cells; assay: Cytotoxicity assay; assay type: cell-based, human; conditions: for concentration inducing cytotoxicity relative to MICs: cytotoxic concentration / MIC; for cytotoxicity: in words, MTT, HaCaTs and HUVECs, 24 h
Method in brief: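 HUVECs and HaCaTs in log phase were trypsinised, adjusted to 5 × 10^4 cells/ml, seeded and left to adhere overnight. Cells were exposed to a range of peptide concentrations (peptides in sterile water) for 24 h at 37°C, 5% CO2, with untreated wells as controls. MTT (5 mg/ml stock) was added for 4 h, the supernatant was removed, formazan was dissolved in DMSO, and A490 was read.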

[2] = test system: rat erythrocytes; assay: Hemolysis assay; assay type: cell-based, Sprague-Dawley rats; conditions: for concentration inducing hemolysis relative to MICs: hemolytic concentration / MIC
Method in brief: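 Sprague-Dawley rat blood was drawn from the abdominal aorta into heparin. RBCs were centrifuged, washed and made up as a 10% suspension in saline. Peptides, twofold-diluted in saline, were incubated with the RBCs at 37°C for 1 h, then spun 10 min, and supernatant A540 was read. Controls were saline (0%) and 1% Triton X-100 (100%). Hemolysis % = (Am − An)/(Ap − An) × 100.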

[3] = test system: six strains of pathogenic fungi and five strains of pathogenic bacteria; assay: MIC determination, whole panel of fungi and bacteria; assay type: cell-based; conditions: in words
[4] = test system: A. baumannii; assay: Murine lung infection; assay type: in vivo, BALB/c mice; conditions: 40 mg/kg intravenously for three consecutive days
[5] = test system: A. baumannii GD003; assay: Drug resistance development, serial passage; assay type: cell-based, Acinetobacter baumannii; conditions: A. baumannii GD003, serial passage at sub-MIC for 30 days, 96-well plates
Method in brief: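 A. baumannii GD003 was activated in liquid culture and grown 12 h. It was diluted to 5 × 10^5 cells/ml in MHB and tested by broth microdilution in 96-well plates (37°C, 24 h; MIC = lowest concentration with no visible growth). Cells from the half-MIC well were carried into the next round and the MIC was re-measured, repeating over 30 days.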

Sequence	concentration inducing cytotoxicity relative to MICs [1]	cytotoxicity [1]	concentration with hemolytic activity ([2]; 10% rat RBC, 37°C, 1 h)	concentration inducing hemolysis relative to MICs [2]	antimicrobial activity [3]	H&E staining of off-target tissues (heart, liver, kidney) [4]	MIC after 30 passages of induced resistance [5]	hemolytic activity ([2]; in words, 10% rat RBC, 37°C, 1 h (Fig. 3A))
WFHFFQRGSYNGI [AMP-29]	> 32 fold	low cytotoxicity	50 µM	4 fold				
VTFVRLAGVASAVKTKAG [peptide 26]					lacks antimicrobial activity			
WLGSKIKAAKMKVGMWGAVGLRHN [AMP-24]	at least 32 fold	low cytotoxicity		at least 32 fold		no obvious immune cell infiltrations were observed	12.5 µM	
GIWDMIRKVRTVIRKAKQIKTFINGKGVQ [AMP-11]		moderate cytotoxicity						potent hemolytic activity
